# Calls of active or inactive are those of the source. The calls are words filed in the database; no cut-off is given here.
# Columns and labels:
# [1] = target: T1, Diacylglycerol lipase-alpha (Mus musculus, UniProt Q6WQJ1); experiment: Inhibition of MB064 probe binding to DAGLalpha in mouse brain membrane proteome preincubated for 30 mins followed by MB064 probe addition measured after 20 mins by gel-based competitive activity based protein profiling assay; format: cell membranes
# T1 sequence (Q6WQJ1 whole entry): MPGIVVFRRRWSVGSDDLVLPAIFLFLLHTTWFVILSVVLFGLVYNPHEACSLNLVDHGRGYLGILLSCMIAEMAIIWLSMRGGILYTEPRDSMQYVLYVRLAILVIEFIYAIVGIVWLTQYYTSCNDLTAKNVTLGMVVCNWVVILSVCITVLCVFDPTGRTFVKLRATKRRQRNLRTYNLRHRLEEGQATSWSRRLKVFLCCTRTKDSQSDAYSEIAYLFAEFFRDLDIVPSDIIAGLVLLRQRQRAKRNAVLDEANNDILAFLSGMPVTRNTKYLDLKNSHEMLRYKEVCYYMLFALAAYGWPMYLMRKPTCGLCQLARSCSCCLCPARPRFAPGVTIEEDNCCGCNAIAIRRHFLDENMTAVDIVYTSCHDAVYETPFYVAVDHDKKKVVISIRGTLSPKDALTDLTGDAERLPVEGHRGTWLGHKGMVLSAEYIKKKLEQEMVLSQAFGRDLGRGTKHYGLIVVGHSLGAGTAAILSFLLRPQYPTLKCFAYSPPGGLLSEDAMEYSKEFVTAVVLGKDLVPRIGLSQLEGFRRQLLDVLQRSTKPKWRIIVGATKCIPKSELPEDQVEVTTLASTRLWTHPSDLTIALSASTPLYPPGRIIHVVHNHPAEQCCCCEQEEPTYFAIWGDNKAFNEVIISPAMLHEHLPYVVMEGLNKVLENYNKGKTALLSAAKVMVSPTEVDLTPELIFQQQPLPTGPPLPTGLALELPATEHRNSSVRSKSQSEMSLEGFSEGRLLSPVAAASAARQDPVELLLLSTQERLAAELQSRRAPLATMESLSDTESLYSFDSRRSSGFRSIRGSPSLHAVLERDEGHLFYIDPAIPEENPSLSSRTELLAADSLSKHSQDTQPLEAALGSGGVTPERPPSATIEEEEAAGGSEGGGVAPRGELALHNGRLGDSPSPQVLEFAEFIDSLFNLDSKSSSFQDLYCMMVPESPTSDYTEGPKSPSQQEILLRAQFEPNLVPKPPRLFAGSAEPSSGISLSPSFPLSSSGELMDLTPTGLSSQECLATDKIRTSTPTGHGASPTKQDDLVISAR
# How it was run: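 Mouse brain membrane proteome (2 mg/mL) preincubated with inhibitor or DMSO vehicle for 30 min at r.t., then labelled with MB064 at 250 nM final for 20 min at r.t. and quenched in Laemmli buffer. Fluorescent bands were quantified against vehicle set to 100%, and IC50 was taken from a variable-slope log(inhibitor) vs normalized response fit. n = 3.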
# [2] = target: T2, Diacylglycerol lipase-alpha (Homo sapiens, UniProt Q9Y4D2); experiment: Inhibition of full length recombinant human DAGLalpha expressed in HEK293T cell membranes using PNP butyrate as substrate by colorimetric assay; set-up: species or system HEK-293T
# T2 sequence (Q9Y4D2 whole entry): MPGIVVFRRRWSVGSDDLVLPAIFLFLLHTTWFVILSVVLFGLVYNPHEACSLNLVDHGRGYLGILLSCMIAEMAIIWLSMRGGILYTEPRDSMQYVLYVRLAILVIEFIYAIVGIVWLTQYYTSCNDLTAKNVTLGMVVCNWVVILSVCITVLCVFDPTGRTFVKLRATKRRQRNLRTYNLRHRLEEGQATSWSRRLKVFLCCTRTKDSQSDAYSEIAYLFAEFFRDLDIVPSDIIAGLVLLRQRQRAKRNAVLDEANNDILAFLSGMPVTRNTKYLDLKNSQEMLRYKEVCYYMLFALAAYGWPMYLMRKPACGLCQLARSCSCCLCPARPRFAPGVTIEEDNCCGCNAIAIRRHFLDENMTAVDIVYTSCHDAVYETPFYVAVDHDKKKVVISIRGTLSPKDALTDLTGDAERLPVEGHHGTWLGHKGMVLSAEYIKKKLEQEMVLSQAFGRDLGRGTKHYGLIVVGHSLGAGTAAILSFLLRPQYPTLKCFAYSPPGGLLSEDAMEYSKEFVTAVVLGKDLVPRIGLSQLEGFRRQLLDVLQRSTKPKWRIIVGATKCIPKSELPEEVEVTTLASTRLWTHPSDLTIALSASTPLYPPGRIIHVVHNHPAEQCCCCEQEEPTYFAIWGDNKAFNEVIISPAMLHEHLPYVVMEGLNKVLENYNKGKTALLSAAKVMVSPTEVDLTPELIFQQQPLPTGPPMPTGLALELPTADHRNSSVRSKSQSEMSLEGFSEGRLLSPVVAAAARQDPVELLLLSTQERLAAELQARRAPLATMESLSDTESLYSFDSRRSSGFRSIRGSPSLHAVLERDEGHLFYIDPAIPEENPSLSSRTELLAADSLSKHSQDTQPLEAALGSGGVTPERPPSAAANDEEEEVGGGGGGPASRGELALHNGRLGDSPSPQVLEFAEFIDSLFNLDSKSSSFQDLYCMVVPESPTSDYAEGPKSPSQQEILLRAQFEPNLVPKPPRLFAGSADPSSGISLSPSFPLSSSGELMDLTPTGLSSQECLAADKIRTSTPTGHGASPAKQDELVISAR
# How it was run: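 Membranes from HEK293T cells transiently transfected with human DAGLα (PEI transfection, harvested at 72 h), used at 0.05 µg/µL final protein in 50 mM HEPES pH 7.2. Activity was read colorimetrically from para-nitrophenylbutyrate hydrolysis. n = 4, mean ± SEM.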
# [3] = target: T3, Monoacylglycerol lipase ABHD6 (Homo sapiens, UniProt Q9BV23); experiment: Inhibition of human ABHD6 using 2-AG as natural substrate by fluorescence based assay
# T3 sequence (Q9BV23 whole entry): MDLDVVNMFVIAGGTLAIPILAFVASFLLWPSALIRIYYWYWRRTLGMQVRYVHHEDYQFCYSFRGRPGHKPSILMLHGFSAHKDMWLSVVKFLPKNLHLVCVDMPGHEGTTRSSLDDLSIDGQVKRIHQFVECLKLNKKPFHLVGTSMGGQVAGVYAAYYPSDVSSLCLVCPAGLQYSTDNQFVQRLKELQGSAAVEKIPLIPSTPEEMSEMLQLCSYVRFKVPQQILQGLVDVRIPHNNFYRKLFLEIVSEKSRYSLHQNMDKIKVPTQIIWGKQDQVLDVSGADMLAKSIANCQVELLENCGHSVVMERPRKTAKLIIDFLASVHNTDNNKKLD
# How it was run: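 Coupled fluorescence assay: 2-AG hydrolysis detected via glycerol kinase, glycerol-3-phosphate oxidase and HRP (0.2 U/mL each), 0.125 mM ATP and 10 µM Amplifu Red. Conditions: 25 µM 2-AG, 0.5% acetonitrile, 5% DMSO, ABHD6 membrane protein 40 µg/mL final. n = 4.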
# [4] = target: T2, Diacylglycerol lipase-alpha; experiment: Inhibition of recombinant human DAGLalpha expressed in HEK293T cell membranes overexpressing MAGL using natural substrate 1-stearoyl-2-arachidonoly-sn-glycerol by fluorescence based assay; set-up: species or system HEK-293T
# How it was run: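 Real-time coupled fluorescence readout of glycerol release from hDAGLα-transfected HEK293T membranes (50 µg/mL final protein) with 100 µM SAG substrate. Added: 5 µg/mL MAGL-overexpressing membranes, 0.0075% (w/v) Triton X-100, 0.2 U/mL each glycerol kinase, glycerol-3-phosphate oxidase and HRP, 0.125 mM ATP, 10 µM Amplifu Red, 5% DMSO. n = 4.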
# Mus musculus [5] = experiment: Toxicity in 18 hrs fasted C57Bl/6J mouse model of fasting-induced refeeding assessed as hypolocomotion at 50 mg/kg, ip administered as single dose 30 mins prior to refeeding measured after 24 hrs; format: organism-based; settings: in vivo
# Mus musculus [6] = experiment: Ex vivo inhibition of FP-TAMRA probe binding to carboxylesterase in mouse liver at 3 to 50 mg/kg, ip after 4 hrs by gel-based competitive activity based protein profiling assay; format: functional, organism-based
# Mus musculus [7] = experiment: Inhibition of fasting-induced refeeding in 18 hrs fasted C57Bl/6J mouse at 50 mg/kg, ip administered as single dose 30 mins prior to refeeding measured up to 16 hrs; format: functional, organism-based
# [8] = target: T4, Diacylglycerol lipase-beta (Mus musculus, UniProt Q91WC9); experiment: Inhibition of recombinant mouse DAGLbeta expressed in HEK293T cell membranes using PNP butyrate as substrate by colorimetric assay; set-up: species or system HEK-293T
# T4 sequence (Q91WC9 whole entry): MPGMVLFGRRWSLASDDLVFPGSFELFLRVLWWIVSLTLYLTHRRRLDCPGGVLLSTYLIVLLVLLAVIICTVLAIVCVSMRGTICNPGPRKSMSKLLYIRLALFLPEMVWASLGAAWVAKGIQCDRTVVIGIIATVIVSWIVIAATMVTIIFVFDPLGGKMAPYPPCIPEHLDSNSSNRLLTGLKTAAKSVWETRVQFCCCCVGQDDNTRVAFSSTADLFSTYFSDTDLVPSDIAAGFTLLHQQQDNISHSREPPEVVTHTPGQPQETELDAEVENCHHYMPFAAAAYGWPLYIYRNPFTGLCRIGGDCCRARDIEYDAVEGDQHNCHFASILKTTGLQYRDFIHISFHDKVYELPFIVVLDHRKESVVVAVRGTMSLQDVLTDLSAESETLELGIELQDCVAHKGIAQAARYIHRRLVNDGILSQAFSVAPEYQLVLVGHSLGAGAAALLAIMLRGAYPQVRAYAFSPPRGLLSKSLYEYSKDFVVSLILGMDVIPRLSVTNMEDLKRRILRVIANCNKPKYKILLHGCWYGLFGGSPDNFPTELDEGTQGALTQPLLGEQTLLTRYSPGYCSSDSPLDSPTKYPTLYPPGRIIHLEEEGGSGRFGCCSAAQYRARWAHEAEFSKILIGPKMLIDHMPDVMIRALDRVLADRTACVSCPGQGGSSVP
# How it was run: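 Membranes from HEK293T cells transiently transfected with mouse DAGLβ. Activity was read colorimetrically as hydrolysis of para-nitrophenylbutyrate surrogate substrate over a concentration range of inhibitor. n = 4, mean ± SEM.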
# [9] = target: T5, Diacylglycerol lipase-alpha (Homo sapiens) (UniProt Q9Y4D2); experiment: Inhibition of DH379 probe binding to full length recombinant human DAGLalpha expressed in HEK293T cell membranes at 0.1 to 10000 nM after 30 mins by gel-based competitive activity based protein profiling assay; settings: HEK-293T
# T5 sequence (whole entry): T2 sequence (Q9Y4D2 whole entry)
# How it was run: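 Membranes from HEK293T cells transiently transfected with human DAGLα were preincubated with inhibitor, then labelled with DAGL-tailored probe DH379 (1 μM, 30 min). Readout was fluorescent SDS gel. Band intensity was normalized to vehicle (100%) and fitted with a variable-slope dose-response curve. n = 3.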
# [10] = target: T6, Diacylglycerol lipase-beta (Homo sapiens) (UniProt Q8NCG7); experiment: Inhibition of DH379 probe binding to full length recombinant human DAGLbeta expressed in HEK293T cell membranes at 0.1 to 10000 nM after 30 mins by gel-based competitive activity based protein profiling assay; settings: HEK-293T
# T6 sequence (whole entry): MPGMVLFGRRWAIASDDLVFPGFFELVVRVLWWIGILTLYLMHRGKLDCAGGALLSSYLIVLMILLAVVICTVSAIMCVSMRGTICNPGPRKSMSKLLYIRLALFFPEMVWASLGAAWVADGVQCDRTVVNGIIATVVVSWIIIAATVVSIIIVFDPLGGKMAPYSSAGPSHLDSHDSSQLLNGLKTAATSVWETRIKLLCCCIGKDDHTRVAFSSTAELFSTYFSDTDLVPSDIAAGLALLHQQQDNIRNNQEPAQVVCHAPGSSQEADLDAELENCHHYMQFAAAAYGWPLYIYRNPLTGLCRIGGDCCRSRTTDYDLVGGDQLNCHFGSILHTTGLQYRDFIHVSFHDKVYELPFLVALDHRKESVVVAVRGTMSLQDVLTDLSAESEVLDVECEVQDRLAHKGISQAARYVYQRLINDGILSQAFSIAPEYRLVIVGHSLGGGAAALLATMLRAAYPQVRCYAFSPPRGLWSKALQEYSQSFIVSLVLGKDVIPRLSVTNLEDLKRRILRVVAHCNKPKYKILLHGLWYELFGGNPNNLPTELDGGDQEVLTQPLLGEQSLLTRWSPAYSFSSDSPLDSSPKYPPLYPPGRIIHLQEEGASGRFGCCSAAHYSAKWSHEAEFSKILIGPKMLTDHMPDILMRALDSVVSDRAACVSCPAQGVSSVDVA
# How it was run: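 HEK293T cells transiently transfected with full-length human DAGLβ cDNA (PEI:DNA 3:1), harvested at 72h; membrane fraction diluted to 1 mg/mL protein. Inhibitor-treated membranes were labelled with DAGL-tailored probe DH379 (1 μM, 30 min), then run on fluorescent SDS-PAGE. Band intensity was normalised to vehicle (100%), and IC50 was fitted to log(inhibitor) vs normalised response with variable slope; n = 3.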
# [11] = target: T2, Diacylglycerol lipase-alpha; experiment: Inhibition of HT-01 probe binding to recombinant human DAGLalpha expressed in HEK293T cell membrane proteomes preincubated for 30 mins followed by HT-01 probe addition measured after 30 mins by gel-based competitive activity based protein profiling assay; format: cell membranes, HEK-293T
SMILES,IC50 [2],IC50 [3],IC50 [4],IC50 [8],other results
O=C(N1CCCC[C@@H]1Cc1ccccc1)n1cc(-c2ccc(-c3ccccc3)cc2)nn1,0.794 nM,2.51 nM,25.1 nM,,IC50 [1]: 7.94 nM
C/C=C/[C@@H](O)C#N,,,,,Activity (Mus musculus [5]): Toxic; inhibition (Mus musculus [6]): Active; inhibition (Mus musculus [7]): Active
CCC1CCCCN1C(=O)n1cc(-c2ccc(-c3ccccc3)cc2)nn1 (configuration not stated),20 nM,,,20000 nM,
C/C=C/C=O [CROTONALDEHYDE],,,,,Activity (Mus musculus [5]): Toxic; inhibition (Mus musculus [6]): Active; inhibition (Mus musculus [7]): Active
O=C(N1CCCCC1Cc1ccccc1)n1ncc(C(O)(c2ccccc2)c2ccccc2)n1 (configuration not stated),2.51 nM,20 nM,,12.6 nM,inhibition [9]: Active; inhibition [10]: Active
CCC1CCCCN1C(=O)n1ncc(C(O)(c2ccccc2)c2ccccc2)n1 (configuration not stated),63.1 nM,,,12600 nM,
O=C(N1CCCCC1Cc1ccccc1)n1cc(C(O)(c2ccccc2)c2ccccc2)nn1 (configuration not stated),25.1 nM,39.8 nM,,79.4 nM,
O=C(N1CCCC[C@H]1Cc1ccccc1)n1cc(-c2ccc(-c3ccccc3)cc2)nn1,39.8 nM,631 nM,794 nM,,IC50 [1]: 631 nM
O=C(N1CCCCC1Cc1ccccc1)n1cc(-c2ccc(-c3ccccc3)cc2)nn1 (racemic),1.26 to 6.31 nM,39.8 nM,126 nM,,IC50 [11]: 2300 nM; inhibition [9]: Active; inhibition [10]: Active

# — ChEMBL document CHEMBL3877306, “Triazole Ureas Act as Diacylglycerol Lipase Inhibitors and Prevent Fasting-Induced Refeeding” (J Med Chem, 2017)
